Molecular target: T1, Diacylglycerol lipase-alpha (Homo sapiens, UniProt Q9Y4D2)
T1 sequence (Q9Y4D2 whole entry): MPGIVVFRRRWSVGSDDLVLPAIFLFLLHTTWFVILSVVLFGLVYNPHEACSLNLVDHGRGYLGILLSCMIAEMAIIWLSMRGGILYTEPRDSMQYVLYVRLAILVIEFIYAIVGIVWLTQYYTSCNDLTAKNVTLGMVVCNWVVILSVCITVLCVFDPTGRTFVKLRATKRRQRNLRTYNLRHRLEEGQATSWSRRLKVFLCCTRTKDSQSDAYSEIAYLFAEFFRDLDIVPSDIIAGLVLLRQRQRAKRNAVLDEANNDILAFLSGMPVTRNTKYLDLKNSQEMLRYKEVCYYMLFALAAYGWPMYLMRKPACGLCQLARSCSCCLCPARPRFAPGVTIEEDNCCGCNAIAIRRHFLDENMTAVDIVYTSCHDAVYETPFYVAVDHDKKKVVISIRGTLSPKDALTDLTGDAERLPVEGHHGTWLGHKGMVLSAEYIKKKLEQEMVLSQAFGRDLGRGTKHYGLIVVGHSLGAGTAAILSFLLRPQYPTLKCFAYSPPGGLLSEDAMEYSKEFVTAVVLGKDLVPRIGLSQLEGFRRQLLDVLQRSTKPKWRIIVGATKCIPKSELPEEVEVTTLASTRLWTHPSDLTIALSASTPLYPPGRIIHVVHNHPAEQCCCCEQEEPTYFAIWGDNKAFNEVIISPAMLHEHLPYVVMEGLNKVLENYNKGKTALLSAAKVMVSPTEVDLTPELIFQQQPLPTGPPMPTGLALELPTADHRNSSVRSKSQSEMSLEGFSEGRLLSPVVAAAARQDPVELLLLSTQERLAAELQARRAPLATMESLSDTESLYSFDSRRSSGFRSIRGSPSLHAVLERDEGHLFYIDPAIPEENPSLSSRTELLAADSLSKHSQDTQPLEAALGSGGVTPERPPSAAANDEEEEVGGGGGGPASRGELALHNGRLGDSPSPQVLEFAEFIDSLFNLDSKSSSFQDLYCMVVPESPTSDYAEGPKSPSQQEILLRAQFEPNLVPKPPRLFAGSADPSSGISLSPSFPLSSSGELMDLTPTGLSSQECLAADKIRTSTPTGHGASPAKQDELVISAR
Experiment: Inhibition of full-length human DAGLalpha expressed in HEK293T cell membranes using para-nitrophenylbutyrate by colorimetric assay
Assay type: cell-based, HEK-293T
How it was run: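 Membranes from HEK293T cells transiently transfected with full-length human DAGL-α (pcDNA3.1; PEI transfection, harvested at 72 h), diluted to 0.05 μg/μL final protein in 50 mM HEPES pH 7.2. Screen at 10 μM in duplicate; dose response by 10-fold serial dilution.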

SMILES | IC50 [nM]
O=C(CCCCCCc1ccccc1)c1nnc(-c2cccs2)[nH]1 | > 10000
Cc1cnc(C(=O)CCCCCCc2ccccc2)o1 | > 10000
O=C(CCCCCCc1ccccc1)c1nnc(-c2ccccc2)o1 | > 10000
O=C(CCCCCCc1ccccc1)c1nnn(-c2cccs2)n1 | > 10000
O=C(CCc1ccccc1)c1nc2ncccc2o1 | 18200
COC(=O)c1cccc(-c2noc(C(=O)CCCCCCc3ccccc3)n2)n1 | > 10000
O=C(CCCCCc1ccccc1)c1nc2ccccc2[nH]1 | 12000
O=C(CCCCCCc1ccccc1)c1ncc(Br)o1 | > 10000
O=C(CCCCCCc1ccccc1)c1nnc(-c2ccccc2)[nH]1 | > 10000
CCCCCC(=O)c1nc2ncccc2o1 | > 10000
O=C(CCCCCCc1ccccc1)c1nnc(-c2ccco2)s1 | > 10000
O=C(CCCCCc1ccccc1)c1nc2ccc(Br)cc2o1 | 5890
O=C(CCCCCCc1ccccc1)c1ncc(-c2ccccn2)s1 | > 10000
O=C(CCCCCCc1ccccc1)c1ncno1 | > 10000
CC(=O)c1nc2ncccc2o1 | > 10000
CSc1coc(C(=O)CCCCCCc2ccccc2)n1 | > 10000
CC(=O)c1cnc(C(=O)CCCCCCc2ccccc2)o1 | > 10000
O=C(CCCCCCc1ccccc1)c1nnc(-c2ccco2)o1 | > 10000
O=C(CCCCCCc1ccccc1)c1noc(-c2ccco2)n1 | > 10000
O=C(CCCCCCc1ccccc1)c1nc(-c2ccncc2)co1 | > 10000

SMILES | IC50 [nM]
Cc1coc(C(=O)CCCCCCc2ccccc2)n1 | > 10000
O=C(CCCCCCc1ccccc1)c1ccc(-c2cccs2)nn1 | > 10000
O=C(CCCCCCc1ccccc1)c1ncc(-c2ccccc2F)o1 | > 10000
CCCCC(=O)c1nc2ncccc2o1 | > 10000
O=C(CCCCCCc1ccccc1)c1ncc(-c2cccs2)s1 | > 10000
O=Cc1cnc(C(=O)CCCCCCc2ccccc2)o1 | > 10000
O=C(CCCCCCc1ccccc1)c1nc(-c2cccc(Cl)n2)no1 | > 10000
COC(=O)c1nc(C(=O)CCCCCCc2ccccc2)no1 | > 10000
CS(=O)(=O)c1cnc(C(=O)CCCCCCc2ccccc2)o1 | > 10000
COC(=O)c1nnc(C(=O)CCCCCCc2ccccc2)s1 | > 10000
CN(C)C(=O)c1cnc(C(=O)CCCCCCc2ccccc2)o1 | > 10000
O=C(CCCCCCc1ccccc1)c1ncc(-c2ccc(C(=O)C(F)(F)F)cc2)o1 | > 10000
Cn1nnnc1C(=O)CCCCCCc1ccccc1 | > 10000
O=C(CCCCCCc1ccccc1)c1ccc(-c2ccccn2)nn1 | > 10000
O=C(CCCCCc1ccccc1)c1nc2ccccc2s1 | > 10000
COc1cnc(C(=O)CCCCCCc2ccccc2)o1 | > 10000
COC(=O)c1cnc(C(=O)CCCCCCc2ccccc2)o1 | > 10000
O=C(CCCCCCc1ccccc1)c1nnc[nH]1 | > 10000
N#Cc1cnc(C(=O)CCCCCCc2ccccc2)o1 | > 10000
O=C(CCCCCCc1ccccc1)c1nnc(-c2cccnc2)o1 | > 10000

These reach a lower IC50. Values come first.

IC50 [nM] | SMILES
74.1 | CCCCCCCCCCCCCC(=O)c1nc2ncccc2o1
1050 | N#Cc1cccc(-c2noc(C(=O)CCCCCCc3ccccc3)n2)n1
30.9 | CCCCCCCCCCCC(=O)c1nc2ncccc2o1
1700 | O=C(CCCCCc1ccccc1)c1nc2cccnc2o1
3630 | O=C(CCCCCc1ccccc1)c1nc2ccccc2o1
123 | O=C(CCCCCCc1ccccc1)c1nc(C(=O)C(F)(F)F)co1
631 | CCCCCCCC(=O)c1nc2ncccc2o1
1950 | O=C(CCCCCCc1ccccc1)c1nc(-c2cccs2)no1
87.1 | O=C(CCCCCc1ccccc1)c1nc2ccc([N+](=O)[O-])cc2o1
575 | N#Cc1coc(C(=O)CCCCCCc2ccccc2)n1
1230 | O=C(CCCCCc1ccccc1)c1nc2ncccc2[nH]1
933 | O=C(CCCCCCc1ccccc1)c1nc(-c2ccco2)no1
204 | O=C(CCCCCc1ccccc1)c1nc2cnccc2o1
2690 | O=C(CCCCCCc1ccccc1)c1nnco1
631 | COC(=O)c1coc(C(=O)CCCCCCc2ccccc2)n1
525 | O=C(CCCCCCc1ccccc1)c1nc2ncccc2o1
117 | O=C(CCCCCc1ccccc1)c1nc2c(F)cccc2o1
2240 | O=C(CCCc1ccccc1)c1nc2ncccc2o1
1510 | O=Cc1coc(C(=O)CCCCCCc2ccccc2)n1
479 | CC(C)(C)C(=O)c1coc(C(=O)CCCCCCc2ccccc2)n1
550 | C=CCCCCCCCC(=O)c1nc2ncccc2o1
195 | CCCCCCCC/C=C\CCCCCCCC(=O)c1nc2ccccc2[nH]1
708 | O=C(CCCCCc1ccccc1)c1nc2ccc(F)cc2o1
3390 | CN(C)C(=O)c1coc(C(=O)CCCCCCc2ccccc2)n1
74.1 | CCCCCCCCCC(=O)c1nc2ncccc2o1
46.8 | O=C(CCCCCCCc1ccccc1)c1nc2ncccc2o1
204 | O=C(CCCCc1ccccc1)c1nc2ncccc2o1
214 | O=C(CCCCCCc1ccccc1)c1nc(C(F)(F)F)co1
26.3 | CCCCCCCC/C=C\CCCCCCCC(=O)c1nc2ncccc2o1

— ChEMBL document CHEMBL3751702, “Comprehensive Analysis of Structure-Activity Relationships of α-Ketoheterocycles as sn-1-Diacylglycerol Lipase α Inhibitors” (J Med Chem, 2015)
